Data on 17 molecules can be found in ChEMBL document CHEMBL1125490, “3'-Spiro nucleosides, a new class of specific human immunodeficiency virus type 1 inhibitors: synthesis and antiviral activity of [2'-5'-bis-O-(tert-butyldimethylsilyl)-beta-D-xylo- and -ribofuranose]-3'-spiro-5"-[4"-amino-1",2"-oxathiole 2",2"-dioxide] (TSAO) pyrimidine nucleosides” (J Med Chem, 1992).

Broadly, the EC50 is the concentration that produces a half-maximal response. By CC50 is commonly meant the concentration that lowers cell viability or growth by half.

In test [1] the test system is Human immunodeficiency virus 1. Kind of test: Concentration required to inhibit HIV-1 induced cytopathicity in human MT-4 lymphocyte cells. It counts as functional, organism-based. The gist of the method: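 MT-4 cells at 5 × 10⁵/mL were infected with HIV-1 at 100 CCID₅₀ per mL of cell suspension, then mixed 1:1 with serial dilutions of compound. After 5 days, viable cells were counted by trypan blue staining. EC₅₀ was the concentration giving 50% protection against virus-induced loss of viable cells. Values are means of at least three to five independent experiments.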
On the technique in general: Protection from cytopathic effect is a common read-out in antiviral testing.

The test system of test [2] is MT4. Kind of test: Concentration required to reduce human MT-4 cell viability by 50%. It counts as functional. The gist of the method:
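Mock-infected MT-4 cells were cultured 5 days with serial dilutions of compound, and viable cells were counted by trypan blue staining. CC₅₀ was the concentration reducing viable cell number by 50%. Values are means of at least three to five independent experiments.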

The subject of test [3] is MT4. The test is described as follows: Ratio of effective concentration to that of cytotoxic concentration against HIV-1 induced cytopathogenicity in MT-4 cells. It counts as functional.
[4] abbreviates: Human immunodeficiency virus 1, Lymphocyte, read-out: EC50.
The mark [5] stands for this setting: Homo sapiens, MT4, read-out: CC50.

Values after ≈ are worked out from the molar mass of the structure shown.

On to `Cc1cn([C@@H]2O[C@H](CO[Si](C)(C)C(C)(C)C)[C@@]3(OS(=O)(=O)C=C3N)[C@H]2O[Si](C)(C)C(C)(C)C)c(=O)[nH]c1=O`, for which the EC50 in test [1] (setting [4]) came to 0.034 µg/mL (≈ 0.0576 µM). The CC50 in test [2] (setting [5]) amounted to 7.7 µg/mL (≈ 13.1 µM).

For `Cc1cn([C@@H]2O[C@H](CO[Si](C)(C)C(C)(C)C)[C@]3(OS(=O)(=O)C=C3N)[C@H]2O[Si](C)(C)C(C)(C)C)c(=O)[nH]c1=O`, the EC50 in test [1] (setting [4]) is over 4 µg/mL. Besides, the CC50 in test [2] (setting [5]) was 18 µg/mL (≈ 30.5 µM). The Selectivity index in test [3] is reported as under 4.5.

`Cc1cn([C@@H]2O[C@H](CO[Si](C)(C)C(C)(C)C)[C@@](C#N)(OS(C)(=O)=O)[C@H]2O[Si](C)(C)C(C)(C)C)c(=O)[nH]c1=O`: the EC50 in test [1] (setting [4]) was over 1.6 µg/mL. Besides, the CC50 in test [2] (setting [5]) came out at 4.3 µg/mL (≈ 7.29 µM). For the same molecule, in test [3], the Selectivity index was under 2.7.

With `NC1=CS(=O)(=O)O[C@]12[C@@H](CO)O[C@@H](n1ccc(=O)[nH]c1=O)[C@@H]2O`, the EC50 in test [1] (setting [4]) was over 80 µg/mL. Further, the CC50 in test [2] (setting [5]) came out at 320 µg/mL (≈ 921 µM). The Selectivity index in test [3] was under 4.

On to `Cc1cn([C@H]2C[C@]3(OS(=O)(=O)C=C3N)[C@@H](CO[Si](C)(C)C(C)(C)C)O2)c(=O)[nH]c1=O`, for which the EC50 in test [1] (setting [4]) is over 0.8 µg/mL. Besides, the CC50 in test [2] (setting [5]) turned out to be 1.5 µg/mL (≈ 3.26 µM). The Selectivity index in test [3] is reported as under 1.9.

`Cc1cn([C@@H]2O[C@H](CO[Si](C)(C)C(C)(C)C)[C@@]3(OS(=O)(=O)C=C3N)[C@H]2O)c(=O)[nH]c1=O`: in test [1] (setting [4]), the EC50 was over 20 µg/mL. For the same molecule, in test [2] (setting [5]), the CC50 came to 45 µg/mL (≈ 94.6 µM). For the same molecule, in test [3], the Selectivity index is under 2.2.

Regarding `CC(C)(C)[Si](C)(C)O[C@H]1[C@H](n2ccc(=O)[nH]c2=O)O[C@H](CO)[C@]12OS(=O)(=O)C=C2N`, the EC50 in test [1] (setting [4]) is over 100 µg/mL. Further, the CC50 in test [2] (setting [5]) stood at 221 µg/mL (≈ 479 µM). The Selectivity index in test [3] was under 2.

For `Cc1cn([C@@H]2O[C@H](CO)[C@@]3(OS(=O)(=O)C=C3N)[C@H]2O[Si](C)(C)C(C)(C)C)c(=O)[nH]c1=O`, the EC50 in test [1] (setting [4]) is over 40 µg/mL. For the same molecule, the CC50 in test [2] (setting [5]) amounted to 106 µg/mL (≈ 223 µM). In addition, the Selectivity index in test [3] is under 2.6.

As for `CC(=O)Nc1ccn([C@@H]2O[C@H](CO[Si](C)(C)C(C)(C)C)[C@]3(OS(=O)(=O)C=C3N)[C@H]2O[Si](C)(C)C(C)(C)C)c(=O)n1`, the 50% effective concentration (EC50) in test [1] (setting [4]) is over 4 µg/mL. In addition, the CC50 in test [2] (setting [5]) is 7.1 µg/mL (≈ 11.5 µM). Besides, the Selectivity index in test [3] is under 1.8.

Turning to `Cc1cn([C@@H]2O[C@H](CO)[C@@]3(OS(=O)(=O)C=C3N)[C@H]2O)c(=O)[nH]c1=O`, the EC50 in test [1] (setting [4]) was over 100 µg/mL. In addition, in test [2] (setting [5]), the CC50 was over 100 µg/mL.

In the case of `CC(=O)Nc1ccn([C@@H]2O[C@H](CO[Si](C)(C)C(C)(C)C)[C@@]3(OS(=O)(=O)C=C3N)[C@H]2O[Si](C)(C)C(C)(C)C)c(=O)n1`, the EC50 in test [1] (setting [4]) was 0.097 µg/mL (≈ 0.157 µM). Also, the cytotoxic concentration (CC50) in test [2] (setting [5]) is 7.5 µg/mL (≈ 12.2 µM). The Selectivity index in test [3] was 77.

As for `Cc1cn([C@@H]2O[C@H](CO)[C@]3(OS(=O)(=O)C=C3N)[C@H]2O)c(=O)[nH]c1=O`, the 50% effective concentration (EC50) in test [1] (setting [4]) is over 500 µg/mL. Moreover, the CC50 in test [2] (setting [5]) was over 500 µg/mL. The Selectivity index in test [3] is under 1.

For `CC(C)=CCN1Cc2cccc3[nH]c(=S)n(c23)C[C@@H]1C`, the EC50 in test [1] (setting [4]) stood at 0.021 µg/mL (≈ 0.0731 µM). Moreover, the half-maximal cytotoxic concentration (CC50) in test [2] (setting [5]) was over 20 µg/mL. For the same molecule, the Selectivity index in test [3] is over 952.

In test [1] (lymphocyte), `CC(C)(C)[Si](C)(C)OC[C@H]1O[C@@H](n2ccc(=O)[nH]c2=O)[C@H](O[Si](C)(C)C(C)(C)C)C12OS(=O)(=O)C=C2N` (stereo in doubt; 11b) displayed an EC50 of over 1.6 µg/mL. The molecule also registered a 50% cytotoxic concentration (CC50) in test [2] of 3.1 µg/mL (≈ 5.38 µM). In addition, the Selectivity index in test [3] is listed as under 2.

On to `CC(C)(C)[Si](C)(C)OC[C@H]1O[C@@H](n2ccc(=O)[nH]c2=O)[C@H](O[Si](C)(C)C(C)(C)C)C12OS(=O)(=O)C=C2N` (stereo in doubt; 12b), for which the concentration giving a half-maximal response (EC50) in test [1] (lymphocyte) is 0.114 µg/mL (≈ 0.198 µM). In test [2], this molecule had a CC50 of 8.3 µg/mL (≈ 14.4 µM). Besides, the Selectivity index in test [3] is reported as 73.

For `Cc1c(Sc2ccccc2)n(COCCO)c(=O)[nH]c1=O` [HEPT], the EC50 in test [1] (setting [4]) was determined as 5.5 µg/mL (≈ 17.8 µM). Besides, the CC50 in test [2] (setting [5]) was over 200 µg/mL. In addition, in test [3], the Selectivity index is given as over 36.

For `Cc1ccnc2c1NC(=O)c1cccnc1N2C1CC1` [NEVIRAPINE], in test [1] (setting [4]), the EC50 was 0.038 µg/mL (≈ 0.143 µM). For the same molecule, the half-maximal cytotoxic concentration (CC50) in test [2] (setting [5]) was over 20 µg/mL. Also, the Selectivity index in test [3] was over 526.
